PubChem BioAssay AID540347 (Broad Institute, 2011)
The source made the active and inactive calls.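 The calls were made as follows: active = viability loss with fitted half-maximal concentration at most ten times the top valid dose; inconclusive = flat fit with 30 to 70% inhibition, or poor fit; inactive = the rest, including rising signal.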

Experiments:
[1] = system: SK-MEL-5 viability, CellTiter-Glo ATP luminescence, 24 h; experiment: ATP-based growth inhibition in SK-MEL-5 cells – cell-based, CellTiter-Glo luminescence, dry powder samples, orthogonal assay for MITF inhibitor project, dose response (AID 540347)
In short: (§1)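 Schedule: 24 h compound exposure, 37 °C. Assay system: SK-MEL-5 melanoma cells, parent of primary-assay reporter line. Buffer or medium: phenol red-free medium. Read-out: cell viability. Measured by: ATP luminescence, CellTiter-Glo.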

[2] = as above; conditions: SK-MEL-5 viability, CellTiter-Glo ATP luminescence, 24 h; at 35 µM (top of the series)
In short: as §1

Row | IC50 [1] | Structure (SMILES) | activity change, negative = inhibition [2]
1 | 29.2 µM | CC1(C)CC(NC(=O)c2ccc(Cl)c(S(=O)(=O)N(Cc3ccccc3)c3ccccc3)c2)CC(C)(C)N1 | 
2 | 4.78 µM | CCN1c2ccccc2NC2N=C(OC)C(c3ccccc3)C21 (stereo not given) | 
3 | 9.51 µM | Cc1nc2ccccc2n1/N=C/c1ccc([N+](=O)[O-])s1 | 
4 |  | CCN(CC)CCNC(=O)c1c(C)n(-c2ccccc2)c2cc(Br)c(OC)cc12 | -13.7% (inactive)
5 | 27.1 µM | Cc1cc(C(C)(C)C)cc(C)c1Cn1c2[n+](c3ccc(C(F)(F)F)cc31)CCCCC2 | 
6 |  | CC1CCN(CC(CS(=O)(=O)c2ccc([N+](=O)[O-])cc2)N2CCC(C)CC2)CC1 (stereo not given) | 3.72% (inactive)
7 | 27.7 µM | Cc1[nH]c2ccccc2c1C(=O)CCl | 
8 | 25.4 µM | CC1=NNC(=O)/C1=C\c1cn(-c2ccccc2)nc1-c1ccc(F)cc1 | 
9 | 35.5 µM | O=C(COc1ccccc1)N/N=C/c1ccc([N+](=O)[O-])o1 | 
10 |  | Cc1ccc(C(=O)N/N=C/c2ccc([N+](=O)[O-])s2)cc1 | -12.1% (inactive)
11 |  | Cc1oc(-c2ccc(Cl)cc2)nc1CN1CCC(C(=O)NCCCN2CCCC(C)C2)CC1 (stereo not given) | -12.1% (inactive)
12 | 33.5 µM | CCN1CCN(C2=C(NS(=O)(=O)c3ccc(Br)cc3)C(=O)c3ccccc3C2=O)CC1 | 
13 |  | CC1CCCCC1NC(=O)/C(C#N)=C/C=C/c1ccccc1[N+](=O)[O-] (stereo not given) | 9.93% (inactive)
14 | 29.1 µM | CCN1CCCC1CNC(=O)c1ccc2c(c1)NC(=O)/C(=C\c1ccc(C)cc1)S2 (stereo not given) | 
15 |  | Cc1ccc(C(C)C)c(OCc2nn(CC(=O)c3ccc(Cl)cc3)c3[n+]2CCCCC3)c1 | -4.44% (inactive)
16 | 24.7 µM | O=c1c(Cl)c2oc3ccccc3nc-2c2ccccc12 | 
17 | 30.5 µM | N=c1n(CCN2CCCC2)c2ccccc2n1CC(O)c1ccc(Cl)c(Cl)c1 (stereo not given) | 
18 |  | COc1cc(/C=N/NC(N)=O)c(Br)cc1OCC(=O)Nc1ccccc1C | -15.2% (inactive)
19 | 36.5 µM | CC(C)C(CCNC1CCN(C)CC1)c1ccc(Cl)cc1 (stereo not given) | 
20 | 14.3 µM | C=CCNC1=C(Cl)C(=O)c2ccccc2C1=O | 
21 | 28.4 µM | COc1cc2c(cc1OC)C(c1ccccc1)N(C(=O)CCl)CC2 (stereo not given) | 
22 | 32 µM | CN(C)CCCNC(=O)/C(=C\c1ccc(-c2ccc(Br)cc2)o1)NC(=O)c1ccccc1 | 
23 | 6.58 µM | COc1ccc(S(=O)(=O)N(C(C)=O)c2ccc(OC(C)=O)c3ccccc23)cc1[N+](=O)[O-] | 
24 |  | Cc1ccc(C(O)(c2ccc(C)c(C)c2)C2CN3CCC2CC3)cc1C (stereo not given) | -2.1% (inactive)
25 |  | O=C(Nc1ccc(-c2nc3ncccc3o2)cc1)c1ccc([N+](=O)[O-])o1 | 6.95% (inactive)
